Measured values taken from ChEMBL document CHEMBL2202972, “Synthesis and biological evaluation of 2-substituted-4-(3',4',5'-trimethoxyphenyl)-5-aryl thiazoles as anticancer agents” (Bioorg Med Chem, 2012).

What was measured:
[1] = Antiproliferative activity against human doxorubicin-resistant LoVo/DX cells overexpressing P-glycoprotein after 72 hrs by MTT assay; type: functional, cell-based
How it was run: (§1)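 Resistant sublines cultured under selection: LoVo^Doxo (doxorubicin-resistant LoVo subclone) in complete Ham's F12 with doxorubicin 0.1 μg/mL; A549-T12 in complete DMEM with taxol 12 nM. Seeded at 8 × 10³ per well, 18 h preincubation, then 72 h compound exposure at 37 °C. MTT read-out.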

[2] = organism: Bos taurus; experiment: Displacement of [3H]colchicine from tubulin in bovine brain at 5 uM DEAE-cellulose filter method
[3] = Inhibition of bovine brain tubulin polymerization preincubated for 15 mins by turbidimetric analysis; design: species or system Bos taurus
How it was run: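 Bovine brain tubulin (10 μM) in glutamate buffer preincubated with varying compound concentrations for 15 min at 30 °C, then chilled to 0 °C. GTP 0.4 mM added and mixtures warmed to 30 °C in a spectrophotometer; assembly followed by turbidity at 350 nm.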

[4] = tested on: HT-29; experiment: Antiproliferative activity against human HT-29 cells after 72 hrs by MTT assay; type: functional, cell-based; conditions: HT-29, 72 h
[5] = tested on: Jurkat; experiment: Antiproliferative activity against human Jurkat cells after 72 hrs by MTT assay; type: functional, cell-based
How it was run: (§2)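 Cells seeded at 8 × 10³ per well and incubated 18 h at 37 °C, 5% CO₂, then exposed to a range of compound concentrations for 72 h at 37 °C. Jurkat and HL-60 were grown in RPMI-1640, the others in DMEM, with penicillin, streptomycin and 10% FBS. DMSO stocks (10 mM); DMSO ≤0.25% final. Viability by MTT. […] Mean ± SE of ≥3 independent experiments.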

[6] = tested on: MCF7; experiment: Antiproliferative activity against human MCF7 cells after 72 hrs by MTT assay; type: functional, cell-based; conditions: MCF7, 72 h
[7] = tested on: HL-60; experiment: Antiproliferative activity against human HL60 cells after 72 hrs by MTT assay; type: functional, cell-based; conditions: HL-60, 72 h
[8] = tested on: A549; experiment: Antiproliferative activity against human A549 cells after 72 hrs by MTT assay; type: functional, cell-based; conditions: A549, 72 h
[9] = tested on: HeLa; experiment: Antiproliferative activity against human HeLa cells after 72 hrs by MTT assay; type: functional, cell-based
[10] = tested on: A549; experiment: Resistance ratio of IC50 for human taxol-resistant A549-T12 cells expressing tubulin mutant gene to IC50 for human A549 cells; type: functional
[11] = tested on: CCRF-CEM; experiment: Resistance ratio of IC50 for human vinblastine-resistant CEM/VBL100 cells overexpressing P-glycoprotein to IC50 for human CEM cells; type: functional
[12] = tested on: LoVo; experiment: Resistance ratio of IC50 for human doxorubicin-resistant LoVo/DX cells overexpressing P-glycoprotein to IC50 for human LoVo cells; type: functional
[13] = Antiproliferative activity against human taxol-resistant A549-T12 cells expressing tubulin mutant gene after 72 hrs by MTT assay; type: functional, cell-based; conditions: A549, 72 h; how it was run: as §1
[14] = Antiproliferative activity against human vinblastine-resistant CEM/VBL100 cells overexpressing P-glycoprotein after 72 hrs by MTT assay; type: functional, cell-based; conditions: CEM/VBL100, 72 h
[15] = tested on: CCRF-CEM; experiment: Antiproliferative activity against human CEM cells after 72 hrs by MTT assay; type: functional, cell-based
[16] = tested on: LoVo; experiment: Antiproliferative activity against human LoVo cells after 72 hrs by MTT assay; type: functional, cell-based; how it was run: as §2

SMILES	IC50 [1]	inhibition [2]	IC50 [3]	IC50 [4]	IC50 [5]	IC50 [6]	IC50 [7]	IC50 [8]	IC50 [9]	Ratio IC50 [10]	Ratio IC50 [11]	Ratio IC50 [12]	IC50 [13]	IC50 [14]	IC50 [15]	IC50 [16]
COc1cccc2c1C(=O)c1c(O)c3c(c(O)c1C2=O)C[C@@](O)(C(=O)CO)C[C@@H]3O[C@H]1C[C@H](N)[C@H](O)[C@H](C)O1 [DOXORUBICIN]	13200 nM	–	–	–	–	–	–	–	–	–	–	–	–	–	–	–
CNc1nc(-c2cc(OC)c(OC)c(OC)c2)c(-c2ccc(C)cc2)s1	–	68%	1200 nM	423 nM	19 nM	10.1 nM	18.1 nM	125 nM	69.1 nM	–	–	–	–	–	–	–
CNc1nc(-c2cc(OC)c(OC)c(OC)c2)c(-c2ccc(OC)cc2)s1	152 nM	61%	1300 nM	6.3 nM	34.3 nM	37.6 nM	27.3 nM	138 nM	70.1 nM	0.9	1.5	0.8	125 nM	15 nM	10 nM	190 nM
CNc1nc(-c2cc(OC)c(OC)c(OC)c2)c(-c2ccc(C(F)(F)F)cc2)s1	–	–	–	1240 nM	3010 nM	7280 nM	3170 nM	4560 nM	3400 nM	–	–	–	–	–	–	–
CC[C@]1(O)C[C@@H]2CN(CCc3c([nH]c4ccccc34)[C@@](C(=O)OC)(c3cc4c(cc3OC)N(C)[C@H]3[C@@](O)(C(=O)OC)[C@H](OC(C)=O)[C@]5(CC)C=CCN6CC[C@]43[C@@H]65)C2)C1 [VINBLASTINE]	–	–	–	–	–	–	–	–	–	–	256.2	–	–	–	–	–
COc1cc(-c2nc(N(C)C)sc2-c2ccc(C)cc2)cc(OC)c1OC	–	–	> 20000 nM	3920 nM	6660 nM	> 10000 nM	3480 nM	3960 nM	4140 nM	–	–	–	–	–	–	–
CCOc1ccc(-c2sc(C)nc2-c2cc(OC)c(OC)c(OC)c2)cc1	–	51%	1200 nM	487 nM	1740 nM	42.3 nM	253 nM	3320 nM	1870 nM	–	–	–	–	–	–	–
COc1cc(-c2nc(N(C)C)sc2-c2ccc(C(F)(F)F)cc2)cc(OC)c1OC	–	–	> 20000 nM	> 10000 nM	> 10000 nM	> 10000 nM	> 10000 nM	> 10000 nM	> 10000 nM	–	–	–	–	–	–	–
